# Experimental data from PMC2755535 (Archives of toxicology, 2009).
# Assays:
# [1] = test system: peroxisomal acyl Co-A oxidase (AOX); test: Peroxisomal acyl Co-A oxidase activity in liver homogenates; format: in vivo, female Sprague-Dawley rats; conditions: for AOX activity in liver, change versus control (significance): Figure 3; for Increase of peroxisomal AOX activity in liver compared to control: oral 21 days, N-EtFOSE increase p = 0.35
# Catalase = Catalase activity in liver and uterus; format: in vivo, female Sprague-Dawley rats; conditions: Figure 5
# Outline: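 Female Sprague-Dawley rats were gavaged once daily, 5 days/week for 21 days, with test compound at 5.0 mg/kg in corn oil (2 mL/kg) or with vehicle. A positive control peroxisome proliferator was given at 7.5 mg/kg/day in water/methylcellulose. H2O2 was added to liver or uterus homogenate in potassium phosphate buffer (pH 7.8), and H2O2 loss at 240 nm was followed for 2 min. Results are milli-k units/mg Lowry protein, compared by ANOVA with Dunnett's test.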
# [2] = test system: Thiobarbituric acid reactive substances (TBARS); test: TBARS in whole liver homogenate; format: in vivo, female Sprague-Dawley rats; conditions: data not shown
# Outline: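 Female Sprague-Dawley rats were gavaged once daily, 5 days/week for 21 days. Groups: test compound at 5.0 mg/kg in corn oil (2 mL/kg, n=9), corn-oil vehicle (n=9), or a reference peroxisome proliferator at 7.5 mg/kg/day in water/methylcellulose (n=8). Euthanasia was 3 days (1 day for the reference agent) after the last dose. TBARS were measured fluorometrically in whole liver homogenate.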
# [3] = test system: copper zinc superoxide dismutase (CuZnSOD); test: CuZnSOD activity in liver and uterus; format: in vivo, female Sprague-Dawley rats; conditions: Figure 4
# [4] = test system: reduced to oxidized glutathione; test: Total and oxidized glutathione; format: in vivo, female Sprague-Dawley rats; conditions: data not shown
# Outline: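 Female Sprague-Dawley rats were gavaged for 21 days (5 days/week) with test compound at 5.0 mg/kg in corn oil (n=9), vehicle (n=9), or a reference peroxisome proliferator at 7.5 mg/kg/day (n=8), then killed by CO2. Liver and uterus aliquots were homogenized immediately in 5% 5-sulfosalicylic acid. Total and oxidized glutathione were measured by enzymatic recycling, and the GSH:GSSG ratio was derived.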
# GPx-1 = GPx-1 activity; format: in vivo, female Sprague-Dawley rats; conditions: Figure 6
# Outline: (§1)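 Rats were dosed orally for 21 days (5 days/week) with test compound at 5.0 mg/kg/day in corn oil, with vehicle, or with a positive control. Liver and uterus homogenates were assayed in a coupled glutathione reductase/NADPH system, reading NADPH decrease at 340 nm. H2O2 was the substrate for GPx-1 and cumene hydroperoxide for total GPx. Results are milliunits/mg Lowry protein, analysed by ANOVA and Dunnett's test (p<0.05).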
# Total GPx = Total GPx activity; format: in vivo, female Sprague-Dawley rats; conditions: Figure 6
# Outline: as §1
# [5] = Histopathological evaluation of H&E stained liver and uterus sections; format: in vivo, female Sprague-Dawley rats
# [6] = format: in vivo, female Sprague-Dawley rats; conditions: oral 21 days, N-EtFOSE 5.0 mg/kg or ciprofibrate 7.5 mg/kg/day
# [7] = test system: Manganese superoxide dismutase (MnSOD); test: MnSOD activity in liver and uterus; format: in vivo, female Sprague-Dawley rats; conditions: Figure 4; for MnSOD activity in the liver, change versus control: ciprofibrate p = 0.07
# total SOD = test: Total SOD activity in liver and uterus; format: in vivo, female Sprague-Dawley rats; conditions: Figure 4
# [8] = sheep; ref Vitayavirasuk and Bowen, 1999; cited from earlier work
# [9] = human blood; ref Kärrman et al., 2006b; cited from earlier work
# [10] = rat, in vivo; cited from earlier work
# [11] = sheep, in vivo; cited from earlier work
# [12] = Levels of N-EtFOSE and metabolites in liver and serum; format: in vivo, female Sprague-Dawley rats; conditions: for %TD in Serum (× 10^-3) / %TD in Serum: assuming serum volume of 4.86 mL/100 mg; for Liver: serum ratio: N-EtFOSE-treated female rats, mean
# [13] = rat, in vivo; cited from earlier work; remark: listed apart in the source
# [14] = percentage of the total N-EtFOSE dose
# [15] = percentage of the total N-EtFOSE dose, recovery adjusted
Compound,"AOX activity in liver, change versus control (significance) [1]",Increase of peroxisomal AOX activity in liver compared to control [1],"Catalase activity in the liver, change versus control (Catalase)","Catalase activity in the uterus, change versus control (Catalase)",TBARS in the liver [2],"CuZnSOD activity in the liver, change versus control [3]","CuZnSOD activity in the uterus, change versus control [3]",GSH:GSSG ratio in the liver [4],GSH:GSSG ratio in the uterus [4],"GPx-1 activity in the liver, change versus control (GPx-1)","GPx-1 activity in the uterus, change versus control (GPx-1)","Total GPx activity in the liver, change versus control (Total GPx)","Total GPx activity in the uterus, change versus control (Total GPx)",Survival and clinical signs of toxicity [6],"Ratio of Organ Weight to Body Weight, Spleen ([6]; mean ± SD)","MnSOD activity in the liver, change versus control [7]","MnSOD activity in the uterus, change versus control [7]","%TD in Serum (× 10^-3) [12, 14]","%TD in Liver [12, 15]",Liver: serum ratio [12],other results
"CC(C)(Oc1ccc(C2CC2(Cl)Cl)cc1)C(=O)O (stereo not shown) [Ciprofibrate, reference compound]",significant increase,300 fold,not significantly altered,did not alter,Neither N-EtFOSE nor ciprofibrate had an effect,not significant effect,increased,Neither N-EtFOSE nor ciprofibrate had an effect,Neither N-EtFOSE nor ciprofibrate had an effect,significantly decreased,decreased only in the liver,significantly decreased,significantly decreased,no clinical findings,2.5 ± 0.2 % (× 10^-3),tended to be increased,significantly decreased,,,,"Histopathological evaluation of H&E stained liver and uterus slices ([5]; oral 21 days, data not shown): did not reveal pathological changes; Organ weight, Kidney ([6]; mean ± SD): 1.69 ± 0.05 g; Organ weight, Liver ([6]; mean ± SD): 13 ± 0.97 g; Organ weight, Spleen ([6]; mean ± SD): 0.58 ± 0.04 g; Organ weight, Uterus ([6]; mean ± SD): 0.31 ± 0.06 g; Ratio of Organ Weight to Body Weight, Liver ([6]; mean ± SD): 5.9 ± 0.3 %; Total SOD activity in the liver, change versus control (total SOD): not significant effect; Total SOD activity in the uterus, change versus control (total SOD): did not significantly alter"
"NS(=O)(=O)C(F)(F)C(F)(F)C(F)(F)C(F)(F)C(F)(F)C(F)(F)C(F)(F)C(F)(F)F [FOSA, perfluorooctanesulfonamide]",,,,,,,,,,,,,,,,,,25.3 ± 6.1 (× 10^-3) %TD (× 10^-3),0.29 ± 0.06 %TD,,"plasma-to-whole blood ratio [8]: 0.04; mean plasma-to-whole blood ratio [9]: 0.2; half-life [10]: approximately 100 hours; elimination phase half-life [11]: 63.4 h; Kp at 3 days after the last dose ([12]; female, Sprague-Dawley, rat, in vivo): 10.1"
"O=S(=O)(NCCO)C(F)(F)C(F)(F)C(F)(F)C(F)(F)C(F)(F)C(F)(F)C(F)(F)C(F)(F)F [FOSE, perfluorooctanesulfonamidoethanol]",,,,,,,,,,,,,,,,,,0.07 ± 0.03 (× 10^-3) %TD (× 10^-3),,6.4,"%TD in Liver (× 10^-3) [12, 15]: 0.58 ± 0.35 (× 10^-3) %TD (× 10^-3)"
"CCN(CC(=O)O)S(=O)(=O)C(F)(F)C(F)(F)C(F)(F)C(F)(F)C(F)(F)C(F)(F)C(F)(F)C(F)(F)F [N-EtFOSAA, N-ethyl perfluorooctanesulfonamidoacetate]",,,,,,,,,,,,,,,,,,,0.43 ± 0.13 %TD,1.3,"%TD in Serum [12, 14]: 0.38 ± 0.17 %TD"
"CCN(CCO)S(=O)(=O)C(F)(F)C(F)(F)C(F)(F)C(F)(F)C(F)(F)C(F)(F)C(F)(F)C(F)(F)F [N-EtFOSE, N-Ethyl perfluorooctanesulfonamidoethanol]",did not reach statistical significance,16 fold,not significantly altered,significantly increased,Neither N-EtFOSE nor ciprofibrate had an effect,significantly increased,significantly increased,Neither N-EtFOSE nor ciprofibrate had an effect,Neither N-EtFOSE nor ciprofibrate had an effect,No significant change,no effect,No significant change,significant decrease,no clinical findings,2.7 ± 0.2 % (× 10^-3),significantly increased,only exception,0.42 ± 0.20 (× 10^-3) (n=5) %TD (× 10^-3),,,"Doses causing a reduced body weight gain in pregnant rats [13]: > 5 mg/kg body weight/day; Histopathological evaluation of H&E stained liver and uterus slices ([5]; rat, in vivo, po): did not reveal pathological changes; Ratio of Organ Weight to Body Weight, Kidney ([6]; mean ± SD): 6.8 ± 0.4%; Ratio of Organ Weight to Body Weight, Uterus ([6]; mean ± SD): 1.6 ± 0.3%; Total SOD activity in the liver, change versus control (total SOD): significantly increased; Total SOD activity in the uterus, change versus control (total SOD): significantly increased; Uncorrected N-EtFOSE level in the liver ([12]; rat, in vivo): c Corrected N-EtFOSE levels in the liver are not reported because of the poor recovery rate (2.5±1%); uncorrected N-EtFOSE levels group were low, with 4.6 ± 4.7 ppb in N-EtFOSE-treated animals and 7.8 ± 1.3 ppb in control animals."
"O=S(=O)(O)C(F)(F)C(F)(F)C(F)(F)C(F)(F)C(F)(F)C(F)(F)C(F)(F)C(F)(F)F [PFOS, perfluorooctane sulfonic acid]",,,,,,,,,,,,,,,,,,,6.23 ± 0.95 %TD,2.3,"%TD in Serum [12, 14]: 3.86 ± 0.86 %TD; Share of the total N-EtFOSE dose in the serum and liver ([12]; serum plus liver): approximately 9.5±1.2%"
